Screening results deposited in PubChem by several laboratories.
Ecoli tolC – E. coli tolC mutant growth inhibition | E. coli BW25113 tolC mutant growth, OD615 | growth inhibition, % at 10 µM (by protocol) | actives 2.2% (n = 65,000) | AID 573;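 active = growth inhibition at or above a cutoff equal to the mean over every tested compound plus 3 SD, cut at about 60% in these data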;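 also: growth measured after 20 h incubation at 37 °C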
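Assay system: tolC-deleted E. coli BW25113. Medium: kanamycin-containing LB broth (50 µg/mL). Dosing: 10 µM final, single dose. Timing: bacterial growth with compound for 20 h at 37 °C. Detection: A615 absorbance measurement. Read-out basis: growth inhibition in percent.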
Jurkat viability – cytotoxicity toward Jurkat cells; Jurkat E6.1 viability, ATP luminescence, 48 h; AID 463; inhibition, % at 4 µM; actives 1.2% (n = 56,000);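 active = inhibition above the mean inhibition of all tested compounds plus 3 SD, cut at about 28% in these data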
H69AR inhibit – blocks growth of human H69AR lung tumor cells; actives 6% (n = 85,000); H69AR lung tumor viability, ATP luminescence, 72 h; active compounds read low; viability, % at 10 µM;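 active = viability at or below 40%; inactive = viability above 40%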;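 also: multidrug resistant small cell line overexpressing MRP-1 efflux transporter; 100% = mean luminescence of untreated control wells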
HUVEC prolif 384 – blocks proliferation of human endothelial cells. HUVEC proliferation, CellTiter-Glo luminescence, 72 h; active compounds read low. actives 1.1% (n = 86,000). viability, % at 10 µM (by protocol). AID 648;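 active = viability at or below 30%; inactive = viability above 30%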;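 also: 100% = median luminescence of DMSO-only cell control wells on each plate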
Ecoli WT expand – growth inhibitors of E. coli BW25113 wild type; OD600 absorbance; growth inhibition, % at 100 µM; actives 0.15% (n = 98,000); AID 710;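 active = growth inhibition above about 50% at one test dose, limit read from the data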;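 also: growth measured after 20 h incubation at 37 °C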
Fibroblast inh – blocks proliferation of human lung fibroblasts; LL 47 human lung fibroblast viability, ATP luminescence; active compounds read low; viability, % at 10 µM; actives 1.1% (n = 85,000);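 active = viability at or below 50% in the single dose screen; inactive = viability above 50%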;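 also: compound exposure lasted 72 h before the ATP readout; 100% = median luminescence of untreated cell-only wells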
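Material: Human LL 47 lung fibroblast cells | Input: 1,150 cells/well | Buffer or medium: IMEM plus 15% FBS | Compound dosing: 0.1% DMSO in all compound wells | Times: Overnight cell rest, 72 h compound treatment at 37 °C | Signal: CellTiter-Glo luminescence measuring cellular ATP | Measure: % viability versus median cells-only luminescence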
Numbers without * were called inactive; / = no result given. Most compounds without a hit are left out; they make up all but 6.4% or so of the library.

SMILES	Ecoli tolC	Jurkat viability	H69AR inhibit	HUVEC prolif 384	Ecoli WT expand	Fibroblast inh
Cn1c(=O)c2c(nc(SCCCC#N)n2Cc2c(F)cccc2Cl)n(C)c1=O	15	3	51	90	-9	95
C=CCn1c(NC(C)c2cc(Cl)ccc2O)nc2ccccc21 (centres undefined)	100*	10	67	87	4	90
COc1ccc(-c2nn(-c3ccccc3)cc2/C=N/N2C(=O)CSC2=S)cc1	/	/	60	4.0*	-3	59
CCCCNC(=O)c1onc(CSc2ccccc2CC)c1C(=O)O	/	/	/	/	2	/
Cc1ccc(N2C(N)=C(C#N)C(c3ccsc3)C3=C2CC(C)(C)CC3=O)cc1 (centres undefined)	/	/	48	84	2	87
Clc1ccc(CON/C=N/c2ncnc3sccc23)cc1	/	/	/	/	-1	/
CCOC(=O)/C=C(\C)Sc1cc(=O)oc2ccccc12	16	14	13*	49	7	86
Clc1ccc(OCc2nn3c(C4CCCCC4)nnc3s2)cc1	97*	0	82	102	-7	102
CCOC(=O)N1CC=C2C(C#N)=C(N)C(C#N)(C#N)[C@H](c3ccc(OC(C)C)c(OCC)c3)[C@H]2C1	-5	0	37*	79	-10	91
O=C1c2ccccc2C(=O)N1CCCC(=O)N1CCc2ccccc21	-5	/	90	103	0	112
CCOC(=O)c1c2c(n(C)c1C)C(=O)C(=O)c1ccc(Br)cc1-2	/	/	1.6*	3.3*	/	3.0*
CCOC(=O)c1sc(NC(=O)C2CCCO2)c(C(=O)OCC)c1C (centres undefined)	15	0	90	99	/	103
CCn1c(SCC(=O)N2CCCc3ccccc32)nnc1-c1ccco1	2	-5	106	89	-2	106
CCOC(=O)c1c(NC(=O)CSc2nnc(-c3cccnc3)o2)sc2c1CCC2	/	/	81	86	/	94
CCSc1nnc(NC(=O)c2ccccn2)s1	100*	76*	18*	45	63*	/
CCn1c(CNc2ccccc2Cl)nnc1SCC(=O)OC1CCCCC1	73*	5	93	93	-2	108
COc1ccccc1-c1cc(C(=O)NCc2ccccc2)no1	80*	6	93	96	-10	109
CCOC(=O)c1ccc2[nH]c3c(c2c1)CCCCC3=O	6	-3	93	76	3	107
Cc1ccc(CNC(=O)c2oc3ccc(S(=O)(=O)N4CCOCC4)cc3c2C)cc1	/	/	31*	85	-9	97
Cc1ccc(Cn2ccc(NC(=O)CCSc3nc(-c4ccco4)cc(C(F)(F)F)n3)n2)cc1	31	4	14*	55	-23	96
COc1ccc(-c2nnc(SCC#CCO)o2)cc1OC	-26	-1	31*	102	-1	97
CCCOc1ccc(N)cc1N	0	7	77	85	11	107
CCC(C)(C)n1nnnc1C(c1cc2ccc(C)cc2[nH]c1=O)N(Cc1cccnc1)Cc1ccco1 (centres undefined)	71*	-2	90	85	-9	88
CCOC(=O)c1cnc2c(C)cccc2c1NCc1ccco1	17	/	75	77	14	99
COc1cc2cc(C(c3nnnn3C3CCCCC3)N(C)C3CCCCC3)c(=O)[nH]c2cc1OC (centres undefined)	75*	-1	102	63	-8	95
SMILES	Ecoli tolC	Jurkat viability	H69AR inhibit	HUVEC prolif 384	Ecoli WT expand	Fibroblast inh
C=CCc1cc(C)ccc1OCC(O)CN1CCN(c2ccccc2)CC1 (centres undefined)	67*	7	87	100	14	99
Cc1cc(C)cc(NC(=O)Cn2c(=O)oc3cc(S(=O)(=O)N4CC(C)CC(C)C4)ccc32)c1 (centres undefined)	/	/	55	80	-4	90
Cn1c2ccccc2c2c(C(=O)N3CCN(c4ccccc4)CC3)cn(C3CCCC3)c(=O)c21	27	/	72	72	-25	100
CC1CC(C)CN(S(=O)(=O)c2ccc(NC(=O)C3COc4ccccc4O3)cc2)C1 (centres undefined)	40	3	61	82	-11	97
Nc1c(C(=O)NCCN2CCOCC2)c2nc3ccccc3nc2n1-c1ccc2c(c1)OCO2	-10	-12	36*	85	-4	75
Cc1ccc(N(C(=O)c2ccccn2)C2(C(=O)NC3CCCC3)CCCCC2)cc1	/	/	110	110	-4	94
